High-throughput results (PubChem BioAssay)
Rows were chosen to be rich in hits. Some 12% of all compounds tested hit in one or more screens of this group.
PKD1 inh: inhibitors of human PKD1 kinase; Q15139; actives 0.056% (n = 200,000); inhibition, % (test concentration not listed); PKD1 kinase fluorescence polarization assay
CHOP inh: blocks CHOP induction under ER stress; CHO-K1 CHOP-promoter luciferase, tunicamycin-induced, 15-18 h; inhibition, % at 10 µM; actives 3.8% (n = 220,000);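 active means compounds that reduced the stress-induced luciferase reporter signal by more than about 70% of percent inhibition, limit read from the data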;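 further: 0% = tunicamycin plus vehicle and 100% = wells without tunicamycin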
Wee1 degr inh: human Wee1 degradation inhibition, primary screen; P30291; HeLa Luc-Wee1K328M stability, luciferase luminescence; 100% = proteasome inhibitor MG132 effect; reporter increase, % at 5 µM; actives 1.2% (n = 220,000); AID 1321;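 active means activation above the mean of all tested compounds plus 3 SD, set per screening run, cut at about 8.8% in these data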;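 further: cells exposed to compound for 20 h before luminescence read; 0% = DMSO alone and 100% = MG132 at 30 µM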
Target sequence (P30291 whole entry K328M): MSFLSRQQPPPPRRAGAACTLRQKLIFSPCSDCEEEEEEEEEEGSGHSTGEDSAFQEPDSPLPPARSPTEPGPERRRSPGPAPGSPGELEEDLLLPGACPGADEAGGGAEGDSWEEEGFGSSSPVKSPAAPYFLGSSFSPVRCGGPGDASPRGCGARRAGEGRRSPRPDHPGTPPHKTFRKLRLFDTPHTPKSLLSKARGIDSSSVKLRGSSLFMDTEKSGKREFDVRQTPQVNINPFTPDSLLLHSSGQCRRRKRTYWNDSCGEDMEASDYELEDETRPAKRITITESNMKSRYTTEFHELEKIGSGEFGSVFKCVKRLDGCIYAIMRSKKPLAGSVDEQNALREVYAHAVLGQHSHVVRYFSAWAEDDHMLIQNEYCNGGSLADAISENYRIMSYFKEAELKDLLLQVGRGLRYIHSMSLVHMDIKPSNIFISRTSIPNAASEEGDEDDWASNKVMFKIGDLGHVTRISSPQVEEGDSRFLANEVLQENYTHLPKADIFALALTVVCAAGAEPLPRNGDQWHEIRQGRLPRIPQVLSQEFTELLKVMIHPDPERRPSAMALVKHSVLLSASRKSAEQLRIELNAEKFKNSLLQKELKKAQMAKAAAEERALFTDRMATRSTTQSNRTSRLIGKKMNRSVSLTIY
Rad51 HR inh: Rad51 (human) homologous recombination inhibition | Q06609 | hRad51 DNA strand exchange, fluorescence dequenching | inhibition, % at 10 µM | actives 0.085% (n = 200,000) | AID 1385;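 active means inhibition above 40% at the single screening dose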;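 further: 0% = DMSO control wells and 100% = blanks with heterologous ssDNA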
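Test system: preformed human Rad51 ssDNA filaments; also added: Donor/quencher-labelled 47-bp dsDNA substrate; doses: 10 µM final, single point; times: 37 °C 15-min filament assembly, 30-min compound preincubation, 15-min exchange; detection: FRET fluorescence dequenching, excitation 485 nm, emission 520 nm; read-out basis: Fluorescence-based percent inhibition, control- and blank-normalised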
Arbovirus anti: blocks arbovirus infection; arbovirus infection cell-based antiviral screen; inhibition, % at 10 µM; actives 0.37% (n = 200,000); AID 1251; in the data active means inhibition above about 30%
Lmaj promast: Leishmania major promastigote growth inhibition | inhibition, % at 10 µM | Leishmania major promastigotes, resazurin fluorescence viability | actives 9% (n = 200,000);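 further: promastigotes grown with compound for 44 hours at 28 °C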
L major 1uM: blocks Leishmania major promastigote growth at 1 uM, repeat screen; shares compounds with Lmaj promast; L. major promastigote growth, resazurin fluorescence, 48 h; inhibition, % at 1 µM; actives 13% (n = 1,100); AID 1258;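 active means inhibition above about 50% in both repeat tests, limit read from the data; inconclusive means one repeat under the set limit, the other over it; inactive means both repeats under the set limit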
CHOP confirm: confirmation of CHOP induction inhibitors | CHO-CHOP promoter luciferase reporter, tunicamycin-induced, luminescence | shares compounds with CHOP inh | inhibition, % at 10 µM | actives 45% (n = 2,100);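 active means mean of three repeat readings of reporter signal inhibition above a set limit, cut at about 70% in these data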;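 further: 0% = tunicamycin plus vehicle and 100% = wells lacking tunicamycin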
An asterisk follows results filed as active; ? = inconclusive; . = not tested or not shown. Unless noted, no stated cut-off is given here; in the data, active means inhibition above about 50%; inactive means the rest.

SMILES	PKD1 inh	CHOP inh	Wee1 degr inh	Rad51 HR inh	Arbovirus anti	Lmaj promast	L major 1uM	others
O=C1NC(=O)N(Cc2ccccc2Cl)C(=O)/C1=C/c1cccs1	-2	106*	1	-11	-1	35	.	CHOP confirm=-30
C#CCN1C(=O)C2(C(C#N)=C(N)OC(C)=C2C(=O)OCc2ccccc2)c2ccccc21 (centres undefined)	4	14	4	-4	-8	14	.
CC(C)CCNC(=O)c1c(N)n(Cc2ccc3c(c2)OCO3)c2nc3ccccc3nc12	-3	36	4	-16	-20	18	.
Cc1cccc(C)c1OP(N)(=O)OCC(F)(F)F (centres undefined)	-4	-7	2	6	2	68*	-3
Cc1nc2c(=O)n(C)c(=O)nc-2n(C)n1	6	.	-5	.	-27	101*	101*
CCNC(=O)NC(=O)C(C)OC(=O)c1c(C)nn(Cc2ccccc2Cl)c1Cl (centres undefined)	-2	26	-2	-1	-7	51*	-12
CCN1CC=C(c2c[nH]c3ccccc23)CC1	-1	-13	1	-2	-4	99*	-5
O=P(Nc1cccnc1)(Oc1ccccc1Cl)Oc1ccccc1Cl	-4	40	0	3	0	7	.
CC1CN(c2ccc([N+](=O)[O-])c(N3CCCCC3)c2)CCN1 (centres undefined)	.	1	-1	.	.	.	.
O=C1C2CCN(CC2)C1Cc1ccc(OCCOc2ccccc2)cc1 (centres undefined)	-8	10	2	1	-13	100*	97*
Cc1c(P(=S)(c2ccccc2)c2ccccc2)[n+]2ccccc2n1C	5	-1	0	-1	4	73*	-9
COC(=O)C1=C(c2ccccc2)C[C@@H]2CC[C@H]1N2C(=O)NCCCOC(C)C	.	.	.	-5	.	.	.
NC1CCc2cc(O)c(O)cc2C1 (centres undefined)	.	5	.	.	.	.	.
Cc1cc(C)nc(N2Cc3ccccc3C2=N)n1	-10	4	0	-3	7	50*	-5
NC(CCCCCP(=O)(O)O)C(=O)O (centres undefined)	.	-19	.	.	.	.	.
CSc1ccc(CNC2CN3CCC2CC3)cc1 (centres undefined)	-2	25	-1	-4	3	100*	66*
C=C1C(=O)O[C@H]2C[C@@H](C)[C@@H]3C=CC(=O)[C@@]3(C)C[C@H]12	.	105*	.	.	.	.	.	CHOP confirm=90*
CC(Cc1ccccc1)NCc1ccccc1O (centres undefined)	-4	-18	1	2	21	30	.
CC(=O)c1ccc2c(c1)C1C(Cl)C(Sc3ccccc3[N+](=O)[O-])CC1C(c1ccccc1[N+](=O)[O-])N2 (centres undefined)	0	3	0	-4	6	54*	16
CN1CCc2nc(SCc3cccc(Br)c3)c(C#N)cc2C1	.	4	2	11	.	.	.
CN1CCN(C(=O)COc2ccc(Oc3ccccc3)cc2)CC1	-9	9	-1	24	-13	-7	.
COC(=O)C1CN(C#N)N(c2ccc(Cl)cc2)C12c1ccccc1-c1ccccc12 (centres undefined)	-3	.	3	-7	-36	100*	101*
COc1cc(CC(C)N)c(OC)cc1I (centres undefined)	.	-6	.	-8	.	.	.
C=CCn1c(O)c(C(CC)=Nc2cccc(C(F)(F)F)c2)c(=O)[nH]c1=O	.	-1	3	13	.	.	.
Cc1cccc(OP(=O)(Nc2cccnc2)Oc2cccc(C)c2)c1	1	-12	-4	-7	7	92*	?
CCOP(=S)(NN(Cc1ccccc1)C(=O)c1ccccc1)OCC	0	15	-2	7	6	89*	-22
